Data reported in ChEMBL document CHEMBL1671628, “Cell density and cell aging as factors modulating antifungal resistance of Candida albicans biofilms” (2008).
Values after ≈ are worked out from the molar mass of the structure shown.

Key:
Candida albicans [1] = test: Antifungal activity against 10^7 cells/ml wild-type Candida albicans BF-1 planktonic cells by XTT reduction assay; format: functional
How it was run: (§1)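 High-density planktonic suspensions (10^7 or 10^8 cells/ml) added to serially double-diluted drugs as in the NCCLS setup, run in parallel in RPMI 1640 + 2% glucose and YNB + 100 mM glucose. Viability read by XTT (1 mg/ml) with menadione (0.4 mM stock, 5:1), 3 h dark at 37°C, A490 minus blank wells. MIC50 = lowest concentration giving 50% reduction versus drug-free control.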

Candida albicans [2] = test: Antifungal activity against 48 hrs cultures of 10^7 cells/ml biofilm-derived Candida albicans BF-1 planktonic cells hrs by XTT reduction method; format: functional; settings: BF-1, 48 h
How it was run: (§2)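 Biofilms grown from 1 × 10^7 cells/ml (YNB + 100 mM glucose, 1.5 h adherence, 37°C, 75 rpm) for 24 or 48 h, washed, scraped and moved to wells of serially double-diluted drugs. Incubated with drug 24 or 48 h, then XTT–menadione read at 490 nm. MIC50 = 50% reduction versus drug-free control.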

Candida albicans [3] = test: Antifungal activity against 10^5 cells/ml Candida albicans ATCC 90028 by EUCAST method; format: functional
How it was run: (§3)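 EUCAST AFST planktonic broth microdilution: RPMI 1640 plus 2% glucose, inoculum 0.5 × 10^5 to 2.5 × 10^5 cells/ml, twofold drug dilutions. Performed on three different occasions.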

Candida albicans [4] = test: Antifungal activity against 10^3 cells/ml Candida albicans SC5314 by NCCLS method; format: functional
How it was run: (§4)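 Planktonic broth microdilution per NCCLS (CLSI): inoculum from 24-h SDA cultures adjusted to 0.5 McFarland at 520 nm, diluted in RPMI 1640 to about 0.5 × 10^3 to 2.5 × 10^3 cells/ml. Cells exposed to twofold drug dilutions, incubated 35°C for 48 h, then MIC read. Three separate occasions.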

Candida albicans [5] = test: Antifungal activity against 48 hrs cultures of 10^7 cells/ml Candida albicans BF-1 biofilms by XTT reduction method; format: functional; settings: BF-1, 48 h
How it was run: (§5)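 Washed late-exponential cells at 1 × 10^7 cells/ml in YNB + 100 mM glucose were adhered 1.5 h at 37°C with shaking at 75 rpm, washed, then grown 24 or 48 h at 37°C, 75 rpm. Biofilms were washed and exposed 24 or 48 h at 37°C to twofold dilutions in RPMI + 2% glucose. Read by XTT at A490. MIC50 is 50% reduction vs drug-free control. Three experiments, four replicates.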

Candida albicans [6] = test: Antifungal activity against 24 hrs cultures of 10^7 cells/ml Candida albicans BF-1 planktonic cells by XTT reduction method; format: functional; settings: BF-1, 24 h
How it was run: (§6)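 Age-matched planktonic cultures were grown from the same 1 × 10^7 cells/ml YNB + 100 mM glucose suspension under the biofilm conditions for 24 or 48 h. They were tested against twofold drug dilutions by XTT reduction (3 h at 37°C in the dark, A490 minus blank). MIC50 is 50% reduction vs drug-free control.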

Candida albicans [7] = test: Antifungal activity against 24 hrs cultures of 10^7 cells/ml Candida albicans ATCC 90028 biofilms by XTT reduction method; format: functional; settings: ATCC 90028, 24 h; how it was run: as §5
Candida albicans [8] = test: Antifungal activity against 24 hrs cultures of 10^7 cells/ml Candida albicans SC5314 biofilms by XTT reduction assay; format: functional; settings: SC5314, 24 h; how it was run: as §5
Candida albicans [9] = test: Antifungal activity against 10^7 cells/ml Candida albicans ATCC 90028 planktonic cells by XTT reduction assay; format: functional; how it was run: as §1
Candida albicans [10] = test: Antifungal activity against 10^8 cells/ml Candida albicans SC5314 planktonic cells by XTT reduction assay; format: functional; how it was run: as §1
Candida albicans [11] = test: Antifungal activity against 10^5 cells/ml wild-type Candida albicans BF-1 by EUCAST method; format: functional; how it was run: as §3
Candida albicans [12] = test: Antifungal activity against 48 hrs cultures of 10^7 cells/ml Candida albicans ATCC 90028 biofilms by XTT reduction method; format: functional; settings: ATCC 90028, 48 h; how it was run: as §5
Candida albicans [13] = test: Antifungal activity against 24 hrs cultures of 10^7 cells/ml Candida albicans ATCC 90028 biofilms by XTT reduction assay; format: functional; settings: ATCC 90028, 24 h; how it was run: as §5
Candida albicans [14] = test: Antifungal activity against 10^8 cells/ml wild-type Candida albicans BF-1 planktonic cells by XTT reduction assay; format: functional
How it was run: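 Planktonic suspensions at 1 × 10^8 cells/ml added to twofold serial drug dilutions in 96-well plates (NCCLS format). Run in parallel in RPMI 1640 + 2% glucose and YNB + 100 mM glucose. Readout by XTT reduction: XTT–menadione in PBS, 3 h at 37°C in the dark, A490 minus blank. MIC50 is 50% reduction vs drug-free control.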

Candida albicans [15] = test: Antifungal activity against 24 hrs cultures of 10^7 cells/ml biofilm-derived Candida albicans ATCC 90028 planktonic cells hrs by XTT reduction method; format: functional; settings: ATCC 90028, 24 h; how it was run: as §2
Candida albicans [16] = test: Antifungal activity against 24 hrs cultures of 10^7 cells/ml Candida albicans BF-1 biofilms by XTT reduction method; format: functional; settings: BF-1, 24 h; how it was run: as §5
Candida albicans [17] = test: Antifungal activity against 48 hrs cultures of 10^7 cells/ml Candida albicans BF-1 planktonic cells by XTT reduction method; format: functional; settings: BF-1, 48 h; how it was run: as §6
Candida albicans [18] = test: Antifungal activity against 24 hrs cultures of 10^7 cells/ml biofilm-derived Candida albicans BF-1 planktonic cells hrs by XTT reduction method; format: functional; settings: BF-1, 24 h
How it was run: (§7)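 Biofilms grown 24 or 48 h from 1 × 10^7 cells/ml were washed, scraped and transferred into plates of twofold serially diluted drugs. They were incubated 24 or 48 h. MIC was read by XTT reduction (3 h at 37°C in the dark, A490 minus blank) as 50% reduction vs drug-free control.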

Candida albicans [19] = test: Antifungal activity against 48 hrs cultures of 10^7 cells/ml biofilm-derived Candida albicans ATCC 90028 planktonic cells hrs by XTT reduction method; format: functional; settings: ATCC 90028, 48 h; how it was run: as §7
Candida albicans [20] = test: Antifungal activity against 10^3 cells/ml Candida albicans ATCC 90028 by NCCLS method; format: functional; how it was run: as §4
Candida albicans [21] = test: Antifungal activity against 24 hrs cultures of 10^7 cells/ml wild-type Candida albicans BF-1 biofilms by XTT reduction assay; format: functional; settings: BF-1, 24 h; how it was run: as §5
Candida albicans [22] = test: Antifungal activity against 10^8 cells/ml Candida albicans ATCC 90028 planktonic cells by XTT reduction assay; format: functional; how it was run: as §1
Candida albicans [23] = test: Antifungal activity against 48 hrs cultures of 10^8 cells/ml wild-type Candida albicans BF-1 biofilms by XTT reduction assay; settings: BF-1, 48 h
Candida albicans [24] = test: Antifungal activity against 48 hrs cultures of 10^7 cells/ml Candida albicans ATCC 90028 planktonic cells by XTT reduction method; format: functional; settings: ATCC 90028, 48 h; how it was run: as §6
Candida albicans [25] = test: Antifungal activity against 10^3 cells/ml wild-type Candida albicans BF-1 by NCCLS method; format: functional; how it was run: as §4
Candida albicans [26] = test: Antifungal activity against 48 hrs cultures of 10^8 cells/ml Candida albicans ATCC 90028 biofilms by XTT reduction assay; settings: ATCC 90028, 48 h
Candida albicans [27] = test: Antifungal activity against 24 hrs cultures of 10^7 cells/ml Candida albicans ATCC 90028 planktonic cells by XTT reduction method; format: functional; settings: ATCC 90028, 24 h
How it was run: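 Standard 1 × 10^7 cells/ml suspension in YNB + 100 mM glucose propagated planktonically 24 h alongside age-matched biofilms, then exposed to twofold drug dilutions. Metabolic activity read by XTT–menadione reduction, 3 h dark, 37°C, A490 background-subtracted. MIC50 is the 50% reduction point versus drug-free control.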

SMILES | MIC (Candida albicans [1]) [µg/mL] | MIC (Candida albicans [2]) [µg/mL] | MIC (Candida albicans [3]) [µg/mL] | MIC (Candida albicans [4]) [µg/mL] | MIC (Candida albicans [5]) [µg/mL] | MIC (Candida albicans [6]) [µg/mL] | MIC (Candida albicans [7]) [µg/mL] | MIC (Candida albicans [8]) [µg/mL] | MIC (Candida albicans [9]) [µg/mL] | MIC (Candida albicans [10]) [µg/mL] | MIC (Candida albicans [11]) [µg/mL] | MIC (Candida albicans [12]) [µg/mL] | MIC (Candida albicans [13]) [µg/mL] | MIC (Candida albicans [14]) [µg/mL] | MIC (Candida albicans [15]) [µg/mL] | MIC (Candida albicans [16]) [µg/mL] | MIC (Candida albicans [17]) [µg/mL] | MIC (Candida albicans [18]) [µg/mL] | MIC (Candida albicans [19]) [µg/mL] | MIC (Candida albicans [20]) [µg/mL] | other results
C[C@@H]1[C@H](O)[C@@H](C)/C=C/C=C/C=C/C=C/C=C/C=C/C=C/[C@H](O[C@@H]2O[C@H](C)[C@@H](O)[C@H](N)[C@@H]2O)C[C@@H]2O[C@](O)(C[C@@H](O)C[C@@H](O)[C@H](O)CC[C@@H](O)C[C@@H](O)CC(=O)O[C@H]1C)C[C@H](O)[C@H]2C(=O)O [AMPHOTERICIN B] | 0.46 (≈ 0.498 µM) | 3.75 (≈ 4.06 µM) | 0.23 (≈ 0.249 µM) | 0.23 (≈ 0.249 µM) | 32 (≈ 34.6 µM) | 0.93 (≈ 1.01 µM) | 16 (≈ 17.3 µM) | 32 (≈ 34.6 µM) | 0.23 (≈ 0.249 µM) | 0.46 (≈ 0.498 µM) | 0.23 (≈ 0.249 µM) | 16 (≈ 17.3 µM) | 15 (≈ 16.2 µM) | 0.93 (≈ 1.01 µM) | 0.46 (≈ 0.498 µM) | 32 (≈ 34.6 µM) | 0.93 (≈ 1.01 µM) | 1.87 (≈ 2.02 µM) | 1.87 (≈ 2.02 µM) | 0.23 (≈ 0.249 µM) | MIC (Candida albicans [21]): 30 µg/mL (≈ 32.5 µM); MIC (Candida albicans [22]): 0.46 µg/mL (≈ 0.498 µM); MIC (Candida albicans [23]): 30 µg/mL (≈ 32.5 µM); MIC (Candida albicans [24]): 0.46 µg/mL (≈ 0.498 µM); MIC (Candida albicans [25]): 0.23 µg/mL (≈ 0.249 µM); MIC (Candida albicans [26]): 15 µg/mL (≈ 16.2 µM); MIC (Candida albicans [27]): 0.46 µg/mL (≈ 0.498 µM)
CC[C@H](C)C[C@H](C)CCCCCCCCC(=O)N[C@H]1C[C@@H](O)[C@@H](NCCN)NC(=O)[C@@H]2[C@@H](O)CCN2C(=O)[C@H]([C@H](O)CCN)NC(=O)[C@H]([C@H](O)[C@@H](O)c2ccc(O)cc2)NC(=O)[C@@H]2C[C@@H](O)CN2C(=O)[C@H]([C@@H](C)O)NC1=O [CASPOFUNGIN] | 0.2 (≈ 0.183 µM) | 0.2 (≈ 0.183 µM) | 0.2 (≈ 0.183 µM) | 0.2 (≈ 0.183 µM) | > 100 | 0.4 (≈ 0.366 µM) | 100 (≈ 91.5 µM) | > 100 | 0.2 (≈ 0.183 µM) | 0.2 (≈ 0.183 µM) | 0.2 (≈ 0.183 µM) | 100 (≈ 91.5 µM) | 100 (≈ 91.5 µM) | 0.4 (≈ 0.366 µM) | 0.2 (≈ 0.183 µM) | > 100 | 0.4 (≈ 0.366 µM) | 0.4 (≈ 0.366 µM) | 0.4 (≈ 0.366 µM) | 0.2 (≈ 0.183 µM) | MIC (Candida albicans [21]): > 100 µg/mL; MIC (Candida albicans [22]): 0.2 µg/mL (≈ 0.183 µM); MIC (Candida albicans [23]): > 100 µg/mL; MIC (Candida albicans [24]): 0.4 µg/mL (≈ 0.366 µM); MIC (Candida albicans [25]): 0.2 µg/mL (≈ 0.183 µM); MIC (Candida albicans [26]): 100 µg/mL (≈ 91.5 µM); MIC (Candida albicans [27]): 0.2 µg/mL (≈ 0.183 µM)
